Article PMC6331221 (Biomaterials, 2018)

Assays:
[1] = test system: A2780/CisR (cisplatin resistant) ovarian cancer cell line; test: MTT cytotoxicity and combination index in A2780/CisR cells; type: cell-based, human; conditions: 72 h
Method in brief: (§1)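 Cells grown in RPMI1640 with 10% FBS and 1% penicillin-streptomycin, seeded at 3000 cells/well 24 h before treatment, then exposed to free or micelle-incorporated drug serially diluted in full medium for 72 h. MTT added for 4 h at 37°C, formazan dissolved in DMSO, absorbance read at 562 nm. Survival relative to untreated wells; six wells, mean ± standard deviation; IC50 from fitted curves.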

[2] = test system: LCC-6-MDR orthotopic tumor; test: Anti-tumor efficacy in orthotopic LCC-6-MDR breast cancer model; type: in vivo, mice; conditions: q4d x 4; 60 mg/kg PTX and/or 4.5 mg/kg C6CP, cisplatin 3 mg/kg
[3] = test system: A2780 ovarian cancer cell line; test: MTT cytotoxicity assay in A2780 cells; type: cell-based, human; conditions: 72 h
Method in brief: as §1

[4] = test system: A2780/CisR ovarian cancer xenograft; test: Anti-tumor efficacy in A2780/CisR ovarian cancer xenograft model; type: in vivo, mice; conditions: q4d x 4, 20 mg/kg PTX and/or 20 mg/kg CP, cisplatin 3 mg/kg

## N.N.[Cl][Pt][Cl] [cisplatin]
[1]
  IC50: 10.88 µg/mL
[2]
  antitumor effect: considerable antitumor effect
[3]
  IC50: 1.141 µg/mL
[4]
  effect on tumor growth: small but significant effect by delaying the tumor growth
[4]; untreated 10.5 days
  median lifespan: 14.5 days
